Test results published in ChEMBL document CHEMBL1138525 (J Med Chem, 2009).

What was measured:
[1] = biological target: P2Y purinoceptor 2 (Homo sapiens, UniProt P41231, R177A); test: Agonist activity at N-terminal HA epitope-tagged human P2Y2 receptor R177A mutant expressed in human 1321N1 cells assessed as increase in intracellular calcium level; assay type: functional, cell-based
Outline: (§1)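 1321N1 astrocytoma cells stably expressing mutant receptor (retroviral transfection, G418 selection), loaded with Oregon Green BAPTA-1/AM in Krebs-HEPES pH 7.4 for 1 h at room temperature. Plated at 150000 cells/well and held 20 min at 28 °C in the dark. Efficacy relative to 100 µM carbachol.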

[2] = system: P2Y purinoceptor 2 (Homo sapiens), P41231 [Y118A]; test: Agonist activity at N-terminal HA epitope-tagged human P2Y2 receptor Y118A mutant expressed in human 1321N1 cells assessed as increase in intracellular calcium level relative to carbachol; assay type: functional, cell-based
Outline: (§2)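 Retrovirally transduced stable 1321N1 astrocytoma lines (wild-type lines of differing expression, or mutants) in suspension, loaded with Oregon Green BAPTA-1/AM for 1 h at room temperature. Cells were plated at 150000 per well in Krebs-HEPES pH 7.4 and held 20 min at 28 °C in the dark. Agonist was then injected, with fluorescence read at ex 485/em 520 nm for 60 × 0.4 s.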

[3] = biological target: P2Y purinoceptor 2 (Homo sapiens, UniProt P41231, S296A); test: Agonist activity at N-terminal HA epitope-tagged human P2Y2 receptor S296A mutant expressed in human 1321N1 cells assessed as increase in intracellular calcium level; assay type: functional, cell-based
Outline: (§3)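 Retrovirally transduced stable 1321N1 astrocytoma lines (wild-type lines of differing expression, or mutants) in suspension, loaded with Oregon Green BAPTA-1/AM for 1 h at room temperature. Cells were plated at 150000 per well in Krebs-HEPES pH 7.4 and held 20 min at 28 °C in the dark.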

[4] = system: P2Y purinoceptor 2 (Homo sapiens), P41231 [S296A]; test: Agonist activity at N-terminal HA epitope-tagged human P2Y2 receptor S296A mutant expressed in human 1321N1 cells assessed as increase in intracellular calcium level relative to carbachol; assay type: functional, cell-based; outline: as §2
[5] = biological target: T1, P2Y purinoceptor 2 (Homo sapiens, UniProt P41231); test: Agonist activity at N-terminal HA epitope-tagged wild type 3 human P2Y2 receptor expressed in human 1321N1 cells assessed as increase in intracellular calcium level; assay type: functional, cell-based; outline: as §3
[6] = system: P2Y purinoceptor 2 (Homo sapiens), P41231 [UNDEFINED MUTATION]; test: Ratio of EC50 for N-terminal HA epitope-tagged human P2Y2 receptor C278S mutant to EC50 for wild type 3 human P2Y2 receptor
[7] = system: P2Y purinoceptor 2 (Homo sapiens), P41231 [Y198A]; test: Agonist activity at N-terminal HA epitope-tagged human P2Y2 receptor Y198A mutant expressed in human 1321N1 cells assessed as increase in intracellular calcium level relative to carbachol; assay type: functional, cell-based; outline: as §2
[8] = system: P2Y purinoceptor 2 (Homo sapiens), P41231 [R272A]; test: Agonist activity at N-terminal HA epitope-tagged human P2Y2 receptor R272A mutant expressed in human 1321N1 cells assessed as increase in intracellular calcium level relative to carbachol; assay type: functional, cell-based; outline: as §2
[9] = biological target: P2Y purinoceptor 2 (Homo sapiens, UniProt P41231, R180A); test: Agonist activity at N-terminal HA epitope-tagged human P2Y2 receptor R180A mutant expressed in human 1321N1 cells assessed as increase in intracellular calcium level; assay type: functional, cell-based; outline: as §1
[10] = biological target: P2Y purinoceptor 2 (Homo sapiens, UniProt P41231, R194H); test: Agonist activity at N-terminal HA epitope-tagged human P2Y2 receptor R194H mutant expressed in human 1321N1 cells assessed as increase in intracellular calcium level; assay type: functional, cell-based; outline: as §1
[11] = system: P2Y purinoceptor 2 (Homo sapiens), P41231 [R177A,R180A]; test: Agonist activity at N-terminal HA epitope-tagged human P2Y2 receptor R177A_R180A double mutant expressed in human 1321N1 cells assessed as increase in intracellular calcium level relative to carbachol; assay type: functional, cell-based; outline: as §2
[12] = biological target: T1, P2Y purinoceptor 2; test: Agonist activity at N-terminal HA epitope-tagged wild type 4 human P2Y2 receptor expressed in human 1321N1 cells assessed as increase in intracellular calcium level; assay type: functional, cell-based; outline: as §3
[13] = biological target: T1, P2Y purinoceptor 2; test: Agonist activity at N-terminal HA epitope-tagged wild type 3 human P2Y2 receptor expressed in human 1321N1 cells assessed as increase in intracellular calcium level relative to carbachol; assay type: functional, cell-based; outline: as §2
[14] = system: P2Y purinoceptor 2 (Homo sapiens), P41231 [C278S]; test: Agonist activity at N-terminal HA epitope-tagged human P2Y2 receptor C278S mutant expressed in human 1321N1 cells assessed as increase in intracellular calcium level relative to carbachol; assay type: functional, cell-based; outline: as §2
[15] = biological target: T1, P2Y purinoceptor 2; test: Agonist activity at N-terminal HA epitope-tagged wild type 4 human P2Y2 receptor expressed in human 1321N1 cells assessed as increase in intracellular calcium level relative to carbachol; assay type: functional, cell-based; outline: as §2
[16] = biological target: P2Y purinoceptor 2 (Homo sapiens, UniProt P41231, R177A/R180A); test: Agonist activity at N-terminal HA epitope-tagged human P2Y2 receptor R177A_R180A double mutant expressed in human 1321N1 cells assessed as increase in intracellular calcium level; assay type: functional, cell-based; outline: as §1
[17] = system: P2Y purinoceptor 2 (Homo sapiens), P41231 [R180A]; test: Agonist activity at N-terminal HA epitope-tagged human P2Y2 receptor R180A mutant expressed in human 1321N1 cells assessed as increase in intracellular calcium level relative to carbachol; assay type: functional, cell-based; outline: as §2
[18] = system: P2Y purinoceptor 2 (Homo sapiens), P41231 [R177A]; test: Agonist activity at N-terminal HA epitope-tagged human P2Y2 receptor R177A mutant expressed in human 1321N1 cells assessed as increase in intracellular calcium level relative to carbachol; assay type: functional, cell-based; outline: as §2
[19] = biological target: P2Y purinoceptor 2 (Homo sapiens, UniProt P41231, C278S); test: Agonist activity at N-terminal HA epitope-tagged human P2Y2 receptor C278S mutant expressed in human 1321N1 cells assessed as increase in intracellular calcium level; assay type: functional, cell-based; outline: as §1
[20] = biological target: P2Y purinoceptor 2 (Homo sapiens, UniProt P41231, Y114A); test: Agonist activity at N-terminal HA epitope-tagged human P2Y2 receptor Y114A mutant expressed in human 1321N1 cells assessed as increase in intracellular calcium level; assay type: functional, cell-based; outline: as §1
[21] = biological target: P2Y purinoceptor 2 (Homo sapiens, UniProt P41231, R272A); test: Agonist activity at N-terminal HA epitope-tagged human P2Y2 receptor R272A mutant expressed in human 1321N1 cells assessed as increase in intracellular calcium level; assay type: functional, cell-based; outline: as §1
[22] = system: P2Y purinoceptor 2 (Homo sapiens), P41231 [Y114A]; test: Agonist activity at N-terminal HA epitope-tagged human P2Y2 receptor Y114A mutant expressed in human 1321N1 cells assessed as increase in intracellular calcium level relative to carbachol; assay type: functional, cell-based; outline: as §2
[23] = system: P2Y purinoceptor 2 (Homo sapiens), P41231 [UNDEFINED MUTATION]; test: Ratio of EC50 for N-terminal HA epitope-tagged human P2Y2 receptor Y114A mutant to EC50 for wild type 3 human P2Y2 receptor
Outline: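 HA-tagged receptors (wild type or mutant) were stably expressed in 1321N1 astrocytoma cells via retrovirus. Cells were loaded with Oregon Green BAPTA-1/AM in Krebs-HEPES pH 7.4, then kept 20 min at 28 °C before agonist injection. Fluorescence was read at 520 nm (excitation 485 nm). […] Each mutant was compared with the wild-type line of similar expression.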

[24] = system: P2Y purinoceptor 2 (Homo sapiens), P41231 [R194H]; test: Agonist activity at N-terminal HA epitope-tagged human P2Y2 receptor R194H mutant expressed in human 1321N1 cells assessed as increase in intracellular calcium level relative to carbachol; assay type: functional, cell-based; outline: as §2
[25] = biological target: P2Y purinoceptor 2 (Homo sapiens, UniProt P41231, Y198A); test: Agonist activity at N-terminal HA epitope-tagged human P2Y2 receptor Y198A mutant expressed in human 1321N1 cells assessed as increase in intracellular calcium level; assay type: functional, cell-based; outline: as §1
[26] = system: P2Y purinoceptor 2 (Homo sapiens), P41231 [UNDEFINED MUTATION]; test: Ratio of EC50 for N-terminal HA epitope-tagged human P2Y2 receptor Y118A mutant to EC50 for wild type 3 human P2Y2 receptor
[27] = biological target: T1, P2Y purinoceptor 2; test: Agonist activity at N-terminal HA epitope-tagged wild type human P2Y2 receptor expressed in human 1321N1 cells assessed as increase in intracellular calcium level; assay type: functional, cell-based; outline: as §2
[28] = biological target: P2Y purinoceptor 2 (Homo sapiens, UniProt P41231, Y118A); test: Agonist activity at N-terminal HA epitope-tagged human P2Y2 receptor Y118A mutant expressed in human 1321N1 cells assessed as increase in intracellular calcium level; assay type: functional, cell-based; outline: as §1
[29] = system: P2Y purinoceptor 2 (Homo sapiens), P41231 [UNDEFINED MUTATION]; test: Ratio of EC50 for N-terminal HA epitope-tagged human P2Y2 receptor R177A_R180A double mutant to EC50 for wild type 4 human P2Y2 receptor

T1 sequence (P41231 whole entry): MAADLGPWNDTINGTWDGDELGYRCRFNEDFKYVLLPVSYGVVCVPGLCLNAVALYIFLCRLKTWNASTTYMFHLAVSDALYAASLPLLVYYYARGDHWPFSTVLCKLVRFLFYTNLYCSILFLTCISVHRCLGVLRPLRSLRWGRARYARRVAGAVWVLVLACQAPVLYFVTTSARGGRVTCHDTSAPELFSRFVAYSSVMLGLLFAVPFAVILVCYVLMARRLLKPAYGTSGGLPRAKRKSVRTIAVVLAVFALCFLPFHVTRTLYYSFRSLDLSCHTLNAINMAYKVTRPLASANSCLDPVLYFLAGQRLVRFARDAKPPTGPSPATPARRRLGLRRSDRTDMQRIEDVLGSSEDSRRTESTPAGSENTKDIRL
Chain of P2Y purinoceptor 2 (Homo sapiens), P41231 [UNDEFINED MUTATION] (P41231 whole entry, looked up, stated change not applied): as the sequence (P41231 whole entry) above
Chain of P2Y purinoceptor 2 (Homo sapiens), P41231 [Y198A] (P41231 whole entry Y198A): as the sequence (P41231 whole entry) above, with Y198A counted along it
Chain of P2Y purinoceptor 2 (Homo sapiens, UniProt P41231, Y198A) (P41231 whole entry Y198A): as the sequence (P41231 whole entry) above, with Y198A counted along it
Chain of P2Y purinoceptor 2 (Homo sapiens), P41231 [C278S] (P41231 whole entry C278S): as the sequence (P41231 whole entry) above, with C278S counted along it
Chain of P2Y purinoceptor 2 (Homo sapiens, UniProt P41231, C278S) (P41231 whole entry C278S): as the sequence (P41231 whole entry) above, with C278S counted along it
Chain of P2Y purinoceptor 2 (Homo sapiens, UniProt P41231, R180A) (P41231 whole entry R180A): as the sequence (P41231 whole entry) above, with R180A counted along it
Chain of P2Y purinoceptor 2 (Homo sapiens), P41231 [R180A] (P41231 whole entry R180A): as the sequence (P41231 whole entry) above, with R180A counted along it
Chain of P2Y purinoceptor 2 (Homo sapiens), P41231 [R177A,R180A] (P41231 whole entry R177A/R180A): as the sequence (P41231 whole entry) above, with R177A, R180A counted along it
Chain of P2Y purinoceptor 2 (Homo sapiens, UniProt P41231, R177A/R180A) (P41231 whole entry R177A/R180A): as the sequence (P41231 whole entry) above, with R177A, R180A counted along it
Chain of P2Y purinoceptor 2 (Homo sapiens), P41231 [R194H] (P41231 whole entry R194H): as the sequence (P41231 whole entry) above, with R194H counted along it
Chain of P2Y purinoceptor 2 (Homo sapiens, UniProt P41231, R194H) (P41231 whole entry R194H): as the sequence (P41231 whole entry) above, with R194H counted along it
Chain of P2Y purinoceptor 2 (Homo sapiens, UniProt P41231, R272A) (P41231 whole entry R272A): as the sequence (P41231 whole entry) above, with R272A counted along it
Chain of P2Y purinoceptor 2 (Homo sapiens), P41231 [R272A] (P41231 whole entry R272A): as the sequence (P41231 whole entry) above, with R272A counted along it
Chain of P2Y purinoceptor 2 (Homo sapiens), P41231 [Y114A] (P41231 whole entry Y114A): as the sequence (P41231 whole entry) above, with Y114A counted along it
Chain of P2Y purinoceptor 2 (Homo sapiens, UniProt P41231, Y114A) (P41231 whole entry Y114A): as the sequence (P41231 whole entry) above, with Y114A counted along it
Chain of P2Y purinoceptor 2 (Homo sapiens), P41231 [R177A] (P41231 whole entry R177A): as the sequence (P41231 whole entry) above, with R177A counted along it
Chain of P2Y purinoceptor 2 (Homo sapiens, UniProt P41231, R177A) (P41231 whole entry R177A): as the sequence (P41231 whole entry) above, with R177A counted along it
Chain of P2Y purinoceptor 2 (Homo sapiens), P41231 [S296A] (P41231 whole entry S296A): as the sequence (P41231 whole entry) above, with S296A counted along it
Chain of P2Y purinoceptor 2 (Homo sapiens, UniProt P41231, S296A) (P41231 whole entry S296A): as the sequence (P41231 whole entry) above, with S296A counted along it
Chain of P2Y purinoceptor 2 (Homo sapiens), P41231 [Y118A] (P41231 whole entry Y118A): as the sequence (P41231 whole entry) above, with Y118A counted along it
Chain of P2Y purinoceptor 2 (Homo sapiens, UniProt P41231, Y118A) (P41231 whole entry Y118A): as the sequence (P41231 whole entry) above, with Y118A counted along it

Nc1ncnc2c1ncn2[C@@H]1O[C@H](COP(=O)(O)OP(=O)(O)OP(=O)(O)O)[C@@H](O)[C@H]1O [ADENOSINE TRIPHOSPHATE] was tested, and the EC50 [1] was 183 nM, the Efficacy [2] was 41% and the EC50 [3] was greater than 300000 nM. For the same compound, the Efficacy [4] was 5%, the EC50 [5] was 95.8 nM and the Ratio EC50 [6] was 10. It also gave an Efficacy [7] of 126%, an Efficacy [8] of 87% and an EC50 [9] of 237 nM. The EC50 [10] was 111 nM, the Efficacy [11] was 104% and the EC50 [12] was 63.1 nM. The Efficacy [13] was 92%, the Efficacy [14] was 97% and the Efficacy [15] was 110%. For the same compound, the EC50 [16] was 239 nM, the Efficacy [17] was 115% and the Efficacy [18] was 117%. It also gave an EC50 [19] of 1000 nM, an EC50 [20] of 30.1 nM and an EC50 [21] of 11700 nM. For the same compound, the Efficacy [22] was 87%, the Ratio EC50 [23] was 2 and the Efficacy [24] was 130%. The EC50 [25] was 120 nM, the Ratio EC50 [26] was 3 and the Activity [27] was “Dose-dependent effect”. The EC50 [28] was 299 nM and the Ratio EC50 [29] was 4.
